High-throughput results from PubChem BioAssay.
Most compounds without a hit are left out; they make up all but 3.8% or so of the library.
KCNQ1 inh = inhibitors of human KCNQ1 channel, primary screen, cell-based, thallium flux, high-throughput; AID 2642, 2010; 1.3% of 310,000 active; CHO-K1 KCNQ1, FluxOR thallium flux fluorescence; active compounds read high; Potassium voltage-gated channel subfamily KQT member 1 (Homo sapiens), P51787; B-score at 10 µM;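 active means compounds whose thallium flux B-score, printed positive for inhibition, exceeds three library SD while starting fluorescence stays within three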;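 further: channel opened by potassium depolarization with thallium stimulus after 20 min compound exposure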
hERG protect = hERG rescue from dofetilide block, primary screen, cell-based, CHO-hERG, FluxOR thallium flux, dofetilide IC70 | Voltage-gated inwardly rectifying potassium channel KCNH2 (Homo sapiens), Q12809 | dofetilide IC70 present | activation (rescue from dofetilide block), less the hit threshold, % at 10 µM | 0.51% of 310,000 active;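 active means activation above the mean of controls blocked by dofetilide plus 5 SD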;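 further: thallium influx through hERG after potassium depolarization seen as dye fluorescence rise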
KCNK9 block = KCNK9 potassium channel inhibitors, primary screen, HEK293 cells, thallium flux; 1.2% of 310,000 active; B-score at 10 µM; AID 488922, 2010; FluxOR thallium flux fluorescence; active compounds read low;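 active means ratio B-score over 3 SD below the library mean, with starting fluorescence within 5 SD of its mean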;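 further: negative B-score means less thallium flux so channel inhibition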
Target sequence (Q9NPC2 whole entry, looked up): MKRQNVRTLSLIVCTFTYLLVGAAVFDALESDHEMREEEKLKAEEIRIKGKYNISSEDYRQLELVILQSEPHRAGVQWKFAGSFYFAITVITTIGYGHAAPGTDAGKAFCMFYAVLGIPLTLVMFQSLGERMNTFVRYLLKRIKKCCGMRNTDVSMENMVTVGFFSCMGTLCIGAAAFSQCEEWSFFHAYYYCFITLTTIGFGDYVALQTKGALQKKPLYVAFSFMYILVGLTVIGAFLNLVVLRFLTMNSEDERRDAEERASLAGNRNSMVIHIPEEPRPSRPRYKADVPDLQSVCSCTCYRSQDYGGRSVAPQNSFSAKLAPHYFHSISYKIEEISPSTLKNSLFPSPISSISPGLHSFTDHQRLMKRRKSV
KCNK3 inh = human KCNK3 channel inhibitors, primary screen, CHO cells, FluxOR thallium flux, B-score | Potassium channel subfamily K member 3 (Homo sapiens), O14649 | FluxOR fluorescence; active compounds read low | B-score at 10 µM | 0.84% of 340,000 active;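 active means B-score under library mean minus 4 SD, starting fluorescence ratio at most library mean plus 5 SD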;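 further: more negative B-score means stronger inhibition of thallium flux through KCNK3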
Kir21 block = inhibitors of mouse Kir2.1 inward-rectifier potassium channel. Inward rectifier potassium channel 2 (Mus musculus), P35561. HEK293-Kir2.1, FluxOR thallium flux fluorescence; active compounds read low. B-score at 10 µM. 0.85% of 310,000 active;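 active means fluorescence ratio B-score at or below minus 3 SD of library scores, with starting-brightness B-score within 2 SD, cut at about -4.2 in these data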;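 further: channel flux triggered by added potassium and thallium sulfate stimulus; B-score of peak minus minimum fluorescence over baseline after thallium stimulus; more negative B-score means stronger Kir2.1 block with less thallium influx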
KCNQ1 pot = potentiators or activators of KCNQ1 channel, primary screen, cell-based, thallium flux, high-throughput; Potassium voltage-gated channel subfamily KQT member 1 (Homo sapiens), P51787; CHO-K1 KCNQ1, thallium flux FluxOR fluorescence; active compounds read high; B-score at 10 µM; 0.35% of 310,000 active;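 active means fluorescence ratio B-score, a plate-corrected score, at least three library SD, with initial intensity B-score within 5 SD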
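Doses: Single concentration per compound, DMSO matched to controls | Test system: KCNQ1-transfected CHO-K1 cells | Timing: 90 min dye loading and 20 min compound exposure, both at room temperature | Measured by: Kinetic FluxOR thallium fluorescence, 10-s 1-Hz baseline, 110-s post-stimulus read | Medium: Assay buffer with matched DMSO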
KCNK9 block conf = KCNK9 potassium channel inhibitors, confirmation, HEK293 cells, thallium flux, duplicate. shares compounds with KCNK9 block. FluxOR thallium flux fluorescence. inhibition, % at 10 µM. 43% of 4,900 active. AID 492992, 2010;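 active means thallium signal inhibited by more than 5 SD of the compound-free buffer control wells, on both duplicate plates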;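 further: 0% = assay buffer control wells without compound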
Kir2-1 spec = mouse Kir2.1 channel inhibition, confirmation, selectivity assay for KCNK9 modulator project, cell-based, HEK293, thallium flux; 4% of 4,900 active; AID 492993, 2010; Kir2.1 cells, FluxOR thallium flux fluorescence; shares compounds with KCNK9 block; inhibition, % at 10 µM;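 active means thallium signal drop more than 5 SD beyond the mean of the no-compound control wells, seen in both duplicate plates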;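 further: signal is fluorescence rise after thallium addition divided by baseline fluorescence; plate controls were assay buffer only for no effect and full block by chlorpromazine control for full effect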
HEK293 Tl ctr = thallium flux in non-induced HEK293 cells, confirmation, counter-screen for KCNK9 inhibitor project, cell-based, second counter screen, non-induced KCNK9-HEK293; FluxOR thallium flux; 40% of 4,900 active; shares compounds with KCNK9 block; inhibition, % at 10 µM;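 active means thallium signal drop beyond 5 SD of the untreated control mean, on both duplicate plates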;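 further: plate controls were buffer only IC0 wells for no effect and SID17386958 at its maximal inhibitory level for full effect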
An asterisk follows results filed as active; i = inactive; nt = not tested or not shown.

SMILES	KCNQ1 inh	hERG protect	KCNK9 block	KCNK3 inh	Kir21 block	KCNQ1 pot	KCNK9 block conf	Kir2-1 spec	HEK293 Tl ctr
COCCN(Cc1cc2cc(C)cc(C)c2nc1Cl)C(=O)Nc1ccccc1	i	-5	i	i	0.04	i	nt	nt	nt
COC(=O)c1ccccc1NC(=O)C1CCCN(S(=O)(=O)c2ccccc2)C1 (stereo not given)	i	-9	i	i	-0.4	i	i	i	i
Cn1nc(C(F)(F)F)c(/C=N/OC(=O)c2ccccc2)c1Sc1ccc(Cl)cc1	i	-8	i	i	0.72	i	nt	nt	nt
CCOC(=O)c1c(NC(=O)C(=O)N/N=C/c2ccc(O)c(OC)c2)sc2c1CCCCC2	i	-15	-8.5*	i	-0.68	i	56%*	i	30%*
O=C(c1cc(COc2c(F)cccc2F)on1)N1CCC(c2ccccc2Cl)C1 (stereo not given)	i	-11	i	i	-0.03	i	i	43%*	i
CN(C)CCN(C(=O)c1ccc2ccccc2c1)c1nc2c(F)cccc2s1	i	-14	i	i	1.7	i	nt	nt	nt
CCOc1cccc(C(=O)Nc2cccc(-c3nnc(-c4ccc(C)cc4)o3)c2)c1	i	-10	i	i	0.46	i	nt	nt	nt
CCOc1ccc(CCNC(=O)Cn2nc(C)c3c(C)n(-c4ccccc4)nc3c2=O)cc1	i	-6	i	i	0.04	i	nt	nt	nt
O=C(COC(=O)c1c2c(nc3ccccc13)CCCCC2)c1ccc(Cl)s1	i	-5	-13*	i	-0.75	i	46%*	i	i
CC(C)COC(=O)N1CCN(S(=O)(=O)c2ccc3c(c2)CCC3)CC1	nt	nt	nt	i	nt	nt	nt	nt	nt
C=CCNC(=O)c1ccc2c(=O)n(CCCN3CCCC3=O)c(=S)[nH]c2c1	i	-4	i	i	0.51	i	nt	nt	nt
Cc1cccc(-c2ncc(CN3CCN(CC(C)C)C(CCO)C3)cn2)c1 (stereo not given)	i	-16	i	i	-0.46	i	i	i	i
COc1ccc(-c2cc(CN3C(=O)c4ccccc4C3=O)on2)cc1	i	3	i	i	0	i	nt	nt	nt
CCOc1ccc(/C=N/Nc2cc(=O)n(C)c(=O)n2C)cc1	i	-8	i	i	-0.67	i	nt	nt	nt
CN(C)c1ccc(N=c2sc3ccccc3n2C)cc1	i	-1	i	i	2.2	i	i	i	i
CC1Cc2ccccc2N1C(=S)NC1CCCC1 (stereo not given)	i	-13	i	i	-1.4	i	i	i	i
COc1ccc(OC)c(C(=O)c2c(C)oc3cc([N+](=O)[O-])c(O)c([N+](=O)[O-])c23)c1	i	-9	i	i	1.7	i	nt	nt	nt
Cc1c(/C=N/n2cnnc2)c2ccccc2n1C	i	-7	i	i	-0.01	i	nt	nt	nt
COCC(Cc1ccccc1)NC(=O)Cn1cc(C)c(=O)[nH]c1=O (stereo not given)	nt	nt	nt	i	nt	nt	nt	nt	nt
CC(=O)c1ccc(OCC(=O)Nc2ccc(N3CCCCC3)cc2)cc1	nt	nt	nt	i	nt	nt	nt	nt	nt
CCCCC(CC)C(=O)Nc1cccc(SC)c1 (stereo not given)	i	-12	-9.4*	i	-1.1	i	30%*	i	i
Cc1cc(Cl)cc(C)c1OCCNCc1ccccc1	i	-13	i	i	-11	i	nt	nt	nt
Cc1cc(C)c2nc(Cl)c(CN(Cc3ccco3)C(=O)Nc3ccccc3C)cc2c1	i	-9	i	i	-0.04	i	i	i	i
O=C(Nc1ccc(Nc2ccccc2)cc1)c1ccc(Cl)cc1	i	-2	i	i	0.66	i	nt	nt	nt
COc1ccc(-c2sc(Nc3ccccc3)n[n+]2-c2ccc(F)cc2)cc1Br	i	-30	i	i	-1	i	nt	nt	nt
SMILES	KCNQ1 inh	hERG protect	KCNK9 block	KCNK3 inh	Kir21 block	KCNQ1 pot	KCNK9 block conf	Kir2-1 spec	HEK293 Tl ctr
O=C(c1ccc(F)cc1)N1CCCC(c2ccccc2)C1 (stereo not given)	i	-11	-8.8*	i	-0.01	i	36%*	i	i
Fc1ccccc1COc1ccc(-c2nnn(Cc3ccccc3F)n2)cc1	i	-6	i	i	-0.1	i	i	i	i
CCn1c(SC)nnc1-c1sc2cc(Cl)ccc2c1Cl	i	-12	-11*	i	1.5	i	60%*	i	36%*
CCCCN(CC(O)COc1cccc(C)c1)CC(O)COc1cccc(C)c1 (stereo not given)	i	-18	i	i	-3	i	i	i	42%*
COc1cccc(NC(=S)/C(=C(\[O-])c2cc(C)n(-c3ccccc3F)c2C)[n+]2ccc(N(C)C)cc2)c1	i	-8	i	i	1.1	i	nt	nt	nt
CN(CCCOc1ccccc1Br)Cc1ccccc1	i	0	i	i	-2.2	i	nt	nt	nt
CC(=O)Nn1cnc2c(c1=O)C1(CCCC1)Cc1ccccc1-2	nt	nt	nt	i	nt	nt	nt	nt	nt
O=C(Nc1nc(-c2cccs2)c(-c2ccccc2)s1)c1ccco1	i	-16	-9*	i	0.11	i	62%*	i	26%*
CCOc1ccc(N2C(=O)c3cccnc3C2Nc2ccc(C)cc2)cc1 (stereo not given)	i	-7	i	i	1.2	i	i	i	i
c1ccc(Nc2ncnc3c2oc2ccccc23)cc1	i	-6	i	i	-0.38	i	nt	nt	nt
